The record followed here is ChEMBL document CHEMBL1153313, “Fluorinated 9H-xanthene-9-carboxylic acid oxazol-2-yl-amides as potent, orally available mGlu1 receptor enhancers” (Bioorg Med Chem Lett, 2009).

Molecules are shown by their SMILES. pEC50: −log10 of the molar value.

Data set [1] concerns the target T1, Metabotropic glutamate receptor 1 (Rattus norvegicus, UniProt P23385). Put plainly: Agonist activity at rat mGlu1 receptor expressed in HEK293 cells assessed as increase in intracellular calcium by FLIPR assay. The format is functional, cell-based. The settings on record: for EC50: hek293; for pEC50: read-out: EC50. The procedure, abridged: (§1)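 Rat mGlu1a transiently transfected into HEK-293 cells, which were loaded with Fluo-3 AM for 1 h and then washed 4 times in assay buffer (DMEM with Hank's salts, 20 mM HEPES). [Ca2+]i was read on a fluorometric imaging plate reader and converted to fluorescence ratios. EC50 is the mean of separate values from at least three individual experiments.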
(In general: Calcium flux is commonly read through the fluorescence of an indicator in the cells.)

Data set [2] can be described thus: Metabolic stability in rat microsomes assessed as intrinsic clearance per mg protein. The format is ADME, Microsome.
The next data set deals with Rattus norvegicus. Put plainly: Volume of distribution in rat at 10 mg/kg, iv and po. In kind it is ADME, organism-based. Further details: dose 10 mg/kg, route oral; call rule not given here. The settings on record: in vivo. The procedure, abridged: (§2)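 Wistar rats, two per group, fitted with implanted jugular vein catheters. These catheters were used for the iv bolus and for blood sampling. Blood was drawn at 0.3, 0.5, 1, 2, 4, 8 and 24 h after iv or po administration for the plasma pharmacokinetic parameters.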

Data set [3] is described as follows: Half life in rat at 10 mg/kg, iv and po. The format is ADME, organism-based. Further details: dose 10 mg/kg, route oral. The following applies: in vivo. The procedure, abridged: as §2
Data set [4] deals with Metabotropic glutamate receptor 1 (Rattus norvegicus) (UniProt P23385). Put plainly: Agonist activity at rat mGlu1 receptor expressed in CHO cells assessed as […] of glutamate-activated K+ currents by electrophysiology relative to glutamate. In kind it is functional, cell-based. Further details: concentration or dose not given beside the values.
Data set [5] addresses T1, Metabotropic glutamate receptor 1. The experiment in a line: Agonist activity at rat mGlu1 receptor expressed in CHO cells assessed as potentiation of glutamate-activated K+ currents by electrophysiology.
A short description of data set [6]: Cmax in rat plasma at 10 mg/kg, po. Further details: dose 10 mg/kg, route oral. The format is ADME, organism-based. The procedure, abridged:
as §2

Data set [7] concerns the target Metabotropic glutamate receptor 1 (Rattus norvegicus) (UniProt P23385). Put plainly: Agonist activity at rat mGlu1 receptor expressed in HEK293 cells assessed as increase in intracellular calcium by FLIPR assay relative to control. In kind it is functional, cell-based. Further details: concentration or dose not given beside the values. The procedure, abridged:
as §1

Data set [8] can be described thus: Half life in rat at 5 mg/kg, iv and 10 mg/kg, po. In kind it is ADME, organism-based. The following applies: in vivo. The procedure, abridged:
as §2

Data set [9] can be described thus: Volume of distribution in rat at 5 mg/kg, iv and 10 mg/kg, po. In kind it is ADME, organism-based. The settings on record: in vivo, read-out: Vdss. The procedure, abridged: as §2
Data set [10] can be described thus: Clearance in rat at 5 mg/kg, iv and 10 mg/kg, po. In kind it is ADME, organism-based. The following applies: in vivo. The procedure, abridged: as §2
Data set [11] is described as follows: Clearance in rat at 3 mg/kg, iv and 6 mg/kg, po. In kind it is ADME, organism-based. The following applies: in vivo. The procedure, abridged: as §2
Data set [12] can be described thus: Half life in rat at 3 mg/kg, iv and 6 mg/kg, po. The format is ADME, organism-based. The settings on record: in vivo. The procedure, abridged:
as §2

Data set [13] is described as follows: Cmax in rat plasma at 6 mg/kg, po. The format is ADME, organism-based. Further details: dose 6 mg/kg, route oral. The procedure, abridged:
as §2

The nature of data set [14]: Volume of distribution in rat at 3 mg/kg, iv and 6 mg/kg, po. The settings on record: in vivo, read-out: Vdss. In kind it is ADME, organism-based. The procedure, abridged:
as §2

The nature of data set [15]: Ratio of drug level in brain to plasma in rat at 1 mg/kg, iv and 6 mg/kg, po. In kind it is ADME, organism-based. The following applies: in the assay text read “10 mg/kg” for “6 mg/kg”, read-out: BPR. The procedure, abridged: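 Brain/plasma ratio came from iv infusion in Wistar rats, two per group, at 1 mg/kg/h via catheter. Blood was sampled sublingually at 1, 3 and 5 h after administration. Brain tissue was taken by decapitation under isoflurane anaesthesia.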

Data set [16] can be described thus: Clearance in rat at 1 mg/kg, iv and 10 mg/kg, po. In kind it is ADME, organism-based. The following applies: in vivo. The procedure, abridged: as §2
The nature of data set [17]: Volume of distribution in rat at 1 mg/kg, iv and 10 mg/kg, po. The format is ADME, organism-based. The settings on record: in vivo, read-out: Vdss. The procedure, abridged: as §2
Data set [18] can be described thus: Half life in rat at 1 mg/kg, iv and 10 mg/kg, po. The following applies: in vivo. The format is ADME, organism-based. The procedure, abridged: as §2

Chain of Metabotropic glutamate receptor 1 (Rattus norvegicus) (P23385 19-1199 limits assumed): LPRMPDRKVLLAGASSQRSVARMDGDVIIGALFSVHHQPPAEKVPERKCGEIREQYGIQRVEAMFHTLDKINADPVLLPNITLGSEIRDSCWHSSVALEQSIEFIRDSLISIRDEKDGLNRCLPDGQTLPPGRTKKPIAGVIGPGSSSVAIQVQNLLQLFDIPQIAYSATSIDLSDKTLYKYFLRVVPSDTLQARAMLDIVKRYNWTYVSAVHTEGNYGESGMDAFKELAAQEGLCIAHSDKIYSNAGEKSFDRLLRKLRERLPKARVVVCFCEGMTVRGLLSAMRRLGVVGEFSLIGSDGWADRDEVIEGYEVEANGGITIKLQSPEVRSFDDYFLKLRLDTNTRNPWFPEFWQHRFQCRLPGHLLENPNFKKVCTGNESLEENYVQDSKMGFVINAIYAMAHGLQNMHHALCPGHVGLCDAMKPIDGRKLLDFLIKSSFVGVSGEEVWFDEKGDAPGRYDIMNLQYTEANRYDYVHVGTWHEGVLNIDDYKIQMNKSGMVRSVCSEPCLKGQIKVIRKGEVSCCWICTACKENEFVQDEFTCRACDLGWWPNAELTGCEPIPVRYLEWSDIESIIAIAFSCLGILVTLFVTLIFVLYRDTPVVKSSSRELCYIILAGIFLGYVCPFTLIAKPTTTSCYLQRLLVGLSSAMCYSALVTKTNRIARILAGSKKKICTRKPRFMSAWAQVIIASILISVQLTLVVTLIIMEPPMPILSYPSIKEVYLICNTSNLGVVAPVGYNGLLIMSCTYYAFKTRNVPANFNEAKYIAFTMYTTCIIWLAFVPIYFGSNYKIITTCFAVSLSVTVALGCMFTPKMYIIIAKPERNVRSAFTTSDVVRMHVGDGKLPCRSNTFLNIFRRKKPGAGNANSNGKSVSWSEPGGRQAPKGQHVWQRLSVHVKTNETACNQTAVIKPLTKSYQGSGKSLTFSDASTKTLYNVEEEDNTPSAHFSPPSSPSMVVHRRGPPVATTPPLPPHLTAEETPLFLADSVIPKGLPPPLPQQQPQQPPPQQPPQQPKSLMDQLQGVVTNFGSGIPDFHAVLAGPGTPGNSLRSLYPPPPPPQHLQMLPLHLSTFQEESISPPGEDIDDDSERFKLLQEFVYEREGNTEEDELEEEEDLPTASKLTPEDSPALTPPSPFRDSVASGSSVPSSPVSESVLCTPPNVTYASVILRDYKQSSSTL
T1 sequence (P23385 whole entry): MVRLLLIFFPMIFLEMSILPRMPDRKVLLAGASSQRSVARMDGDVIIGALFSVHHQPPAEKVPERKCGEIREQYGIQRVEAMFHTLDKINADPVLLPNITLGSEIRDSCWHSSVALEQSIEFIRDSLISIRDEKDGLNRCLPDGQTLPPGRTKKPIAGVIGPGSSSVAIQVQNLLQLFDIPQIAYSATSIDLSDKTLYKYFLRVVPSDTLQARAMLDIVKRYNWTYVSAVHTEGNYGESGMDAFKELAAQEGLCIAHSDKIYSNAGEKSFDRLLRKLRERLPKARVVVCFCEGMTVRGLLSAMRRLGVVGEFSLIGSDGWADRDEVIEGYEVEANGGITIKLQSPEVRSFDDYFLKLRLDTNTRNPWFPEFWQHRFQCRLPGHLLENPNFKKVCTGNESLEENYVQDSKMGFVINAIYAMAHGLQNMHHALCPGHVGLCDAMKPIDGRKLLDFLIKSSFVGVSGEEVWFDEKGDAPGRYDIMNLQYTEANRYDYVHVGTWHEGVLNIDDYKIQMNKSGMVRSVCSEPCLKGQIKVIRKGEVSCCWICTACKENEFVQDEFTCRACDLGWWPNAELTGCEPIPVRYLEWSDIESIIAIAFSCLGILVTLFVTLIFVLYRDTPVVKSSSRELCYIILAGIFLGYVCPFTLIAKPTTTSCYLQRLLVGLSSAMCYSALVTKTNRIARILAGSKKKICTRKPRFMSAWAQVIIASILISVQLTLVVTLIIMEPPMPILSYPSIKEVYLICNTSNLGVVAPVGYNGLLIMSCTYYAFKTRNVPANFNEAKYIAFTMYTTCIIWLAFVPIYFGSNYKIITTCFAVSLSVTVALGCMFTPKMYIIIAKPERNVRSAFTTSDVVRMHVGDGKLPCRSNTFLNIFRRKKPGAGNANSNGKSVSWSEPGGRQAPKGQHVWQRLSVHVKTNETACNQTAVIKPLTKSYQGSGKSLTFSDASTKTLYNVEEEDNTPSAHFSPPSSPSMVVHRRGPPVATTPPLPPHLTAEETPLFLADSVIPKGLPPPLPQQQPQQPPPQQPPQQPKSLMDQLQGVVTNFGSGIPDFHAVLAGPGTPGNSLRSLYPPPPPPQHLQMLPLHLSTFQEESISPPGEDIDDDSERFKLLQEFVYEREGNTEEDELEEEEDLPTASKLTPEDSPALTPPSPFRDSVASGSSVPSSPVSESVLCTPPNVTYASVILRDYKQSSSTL

On to `O=C(Nc1ncc(C(F)(F)F)o1)C1c2ccc(F)cc2Oc2cc(F)ccc21`, for which the EC50 result in data set [1] is on record as “Not Active”.
As to `O=C(Nc1ncc(C(F)(F)F)o1)C1c2ccccc2Oc2cc(F)ccc21` (racemic), the EC50 entry in data set [1] is “Not Active”. The clearance in data set [2] is 28 µL/min/mg.
The half-life is how long it takes for the measured level to halve. A word on the pEC50: it is the negative decadic logarithm of the EC50, by convention in mol/L. What is called Cmax is the highest concentration seen after dosing. `O=C(Nc1nc(C(F)(F)F)co1)C1c2ccccc2Oc2ccccc21` came in with a Vdss with Rattus norvegicus of 0.67 L/kg. In [3], this compound showed a half-life of 0.91 h. Besides, the Activity in data set [4] turned out to be 1130%; in data set [7], 86%. In data set [5], the pEC50 is 6.69. In data set [6], the Cmax is 1330 ng/mL. For the same compound, the clearance in [2] was found to be 108 µL/min/mg.
With `O=C(Nc1ncc(C(F)(F)F)o1)C1c2ccccc2Oc2c(F)cccc21` (racemic), the Activity in [4] turned out to be 910%; in [7], 50%. Moreover, in [5], the pEC50 was 6.88. In addition, the clearance in data set [2] is 32 µL/min/mg.
As to `O=C(Nc1nc(C(F)(F)F)co1)C1c2ccc(F)cc2Oc2cc(F)ccc21`, in data set [1], the EC50 entry is “Not Active”. Besides, the clearance in data set [2] turned out to be 38 µL/min/mg.
For `O=C(Nc1nc(C(F)(F)F)co1)C1c2ccccc2Oc2c(F)cccc21` (racemic), in data set [8], the half-life is 3.7 h. The pEC50 in [1] is 7.72; in data set [5], 6.99. Further, the results for the Activity in [4] and in data set [7] were 1190% and 84%, respectively. The Vd in data set [9] worked out at 0.99 L/kg. Moreover, the Cmax in data set [6] amounted to 1440 ng/mL. The clearance in data set [10] worked out at 3.3 mL/min/kg; in [2], 33 µL/min/mg.
Regarding `O=C(Nc1ncc(C(F)(F)F)o1)C1c2cccc(F)c2Oc2c(F)cccc21`, the results for the pEC50 in [1] and in data set [5] were 7.60 and 6.79, respectively. The values for the Activity in data set [4] and in [7] were 568% and 36%, respectively. In [2], the clearance turned out to be 12 µL/min/mg.
In the data set with Rattus norvegicus, `Cc1nc(NC(=O)C2c3ccccc3Oc3ccccc32)no1` gave a Vdss of 1.7 L/kg. The compound also gave a half-life in data set [3] of 0.32 h. The negative-log EC50 (pEC50) in [1] was 7.28; in [5], 6.66. Further, in [6], the Cmax is 1330 ng/mL. For the same compound, the Activity in [7] was 100%. In addition, the clearance in [2] came out at 42 µL/min/mg.
Take `O=C(Nc1ncc(C(F)(F)F)o1)C1c2ccccc2Oc2ccc(F)cc21` (racemic): the pEC50 in data set [1] was 7.70; in data set [5] it was 7.17. Besides, the Activity is 1220% in data set [4] and 57% in data set [7]. In addition, the clearance in data set [2] worked out at 40 µL/min/mg.
As for `O=C(Nc1nc(C(F)(F)F)co1)C1c2ccccc2Oc2ccc(F)cc21` (racemic), the pEC50 in [1] is 7.40. Also, the Activity in data set [7] was 63%. The clearance in data set [2] stood at 61 µL/min/mg.
As to `O=C(Nc1nc(C(F)(F)F)co1)C1c2ccccc2Oc2cc(F)ccc21` (racemic), the pEC50 in data set [1] is 7.40; in data set [5] it was 6.59. Besides, the Activity in [4] was determined as 570%; in data set [7], 50%. Further, the clearance in data set [2] came to 34 µL/min/mg.
As to `O=C(Nc1nc(C(F)(F)F)co1)C1c2cc(F)ccc2Oc2ccc(F)cc21`, the values for the Activity in [4] and in [7] were 300% and 48%, respectively. In addition, the clearance in [11] worked out at 7.4 mL/min/kg; in data set [2] it was 9 µL/min/mg. The same compound showed a half-life in data set [12] of 2.46 h. Besides, the highest level in data set [13] (Cmax) was 1810 ng/mL. In addition, in data set [14], the Vd is 0.9 L/kg. Also, in [5], the pEC50 was 7.05.
Consider `O=C(Nc1nc(C(F)(F)F)co1)C1c2cccc(F)c2Oc2c(F)cccc21`, for which the pEC50 was 7.33 in data set [1] and 6.79 in data set [5]. For the same compound, the Kp in data set [15] came to 0.2. Moreover, the Activity in data set [4] stood at 707%; in data set [7] it was 51%. In addition, the clearance is 3.79 mL/min/kg in [16] and 18 µL/min/mg in [2]. For the same compound, the Vd in data set [17] worked out at 0.43 L/kg. This compound showed a half-life in data set [18] of 3.9 h. Moreover, in [6], the peak level (Cmax) was 2070 ng/mL.
With `O=C(Nc1ncc(C(F)(F)F)o1)C1c2ccccc2Oc2ccccc21`, the Activity in data set [4] is 3060%; in data set [7], 104%. The pEC50 in data set [5] is 6.40. The clearance in data set [2] is 50 µL/min/mg.
